Sampled rows, rich in hits. Any-hit rate of the full collection: about 3.5%.
Ecoli rRNA inh: reduced GFP signal of wild-type E. coli, primary screen, bacterial rRNA inhibitor project, GFP/RFP fluorescence, OD600, single point; E. coli WT GFP vs humanized-ribosome RFP mutants, 24 h; stronger effect = lower value; DMSO median 0, no signal -100; GFP signal change (wild-type ribosome), % (no concentration beside the values); 350,000 tested, 1.6% active; AID 720706, 2013;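 active = significant combined selectivity score with lowered wild-type GFP, culture density cut under 30%, mutant RFP and density less affected; inactive = any of these conditions unmet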
HIV Env fusion: inhibitors of HIV-1 Env-driven cell-cell fusion, primary screen, HeLa-JRFL effector, CEM21 target cells, luciferase | inhibition, % at 12.3 µM | 360,000 tested, 1.1% active;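 active = mean replicate inhibition score of at least 50 and every replicate individually at or above 50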;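 note: 0% = plate neutral controls and 100% = maraviroc near 300 nM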
PGC1a acetyl inh: inhibitors of PGC1a acetylation signal, primary screen, cell-based, U2OS, AlphaScreen, inhibitor mode; AID 651687, 2012; 350,000 tested, 0.17% active; inhibition, % at 15.6 µM; AlphaScreen anti-acetyl-lysine; with virally co-expressed GCN5 acetyltransferase;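 active = every replicate shows inhibition of at least 40%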;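 note: 0% = neutral control wells and 100% = positive control wells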
FN deposition inh: inhibitors of fibronectin matrix deposition, primary screen, AH1F cells, Alexa488-fibronectin fluorescence, plate reader; 350,000 tested, 0.086% active; inhibition, % at 12.6 µM; AH1F fibroblasts, overnight;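 active = mean inhibition across replicates of 30% or more, regardless of how many single replicates reach that level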;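 note: positive control wells lacked labelled fibronectin entirely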
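Assay system: AH1F fibroblasts assembling fluorescent fibronectin matrix; Amount: 10000 AH1F cells per well; Buffer or medium: DMEM, 2% serum; Probe or stimulus: Alexa488-fibronectin, 24 nM final in well; Doses: single compound dose, delivered by pin transfer; Incubation: 1 h adhesion, overnight exposure; Measured by: fluorescence 485/525 nm; Read-out: fibronectin deposition inhibition.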
DENV2 CPE rescue: inhibitors of DENV2 cytopathic effect, primary screen, cell-based, plate reader, single concentration. DENV2-infected cells, cytopathic effect rescue. CPE inhibition, % at 9.99 µM. 350,000 tested, 1.7% active; in the data active = CPE inhibition above about 20%, passing the limit was not always enough; tested in BHK-21 cells;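 note: 0% = median of neutral control wells and 100% = median of positive control wells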
PglD inh: C. jejuni PglD acetyltransferase inhibitors, primary screen, biochemical, DTNB colorimetric, single point; UDP-N-acetylbacillosamine N-acetyltransferase PglD (Campylobacter jejuni); 360,000 tested, 0.098% active; AID 602405, 2012; inhibition, % at 12.5 µM; purified PglD enzyme, DTNB colorimetric CoA detection; in the data active = inhibition above about 16%, passing the limit was not always enough
* marks the source's active call; other numbers are inactive results; ? = inconclusive; nt = no result given; [ ] = remark or other dose.

SMILES	Ecoli rRNA inh	HIV Env fusion	PGC1a acetyl inh	FN deposition inh	DENV2 CPE rescue	PglD inh
COc1ccc(Cl)cc1NC(=O)NCC1CCN(C(=O)OC(C)(C)C)CC1	-20.4*	-34.5	?	1.1	-8.1	-2.0
CCOC(=O)N1CCN(C(=O)C2CCC(=O)N2C(C)C)CC1 (stereo not given)	nt	-35.1	-28.2	6.5	nt	0.7
Cc1ccc(S(=O)(=O)N(C)C[C@H]2Oc3ccc(NC(=O)C4CCCCC4)cc3CC(=O)N([C@H](C)CO)C[C@@H]2C)cc1	-1.4	41.0[16.7 µM]	-0.4	nt	-3.9	1.9
COc1cccc(CN2CCCCN3[C@H](CO)[C@@H](c4ccc(C#Cc5cccnc5)cc4)[C@@H]3C2)c1	7.9	nt	-10.9	nt	19.3	18.0
COc1ccc(Cl)cc1NC(=O)NCCN1CCCCC1	-1.2	10.4	8.7	-3.6	2.1	-2.1
Cc1noc(C)c1NC(=O)N(C)C[C@@H]1Oc2ccc(NC(=O)NC(C)C)cc2C(=O)N([C@H](C)CO)C[C@H]1C	2.4	-6.7[16.7 µM]	2.1	nt	-1.8	2.0
CC(C)NC(=S)N/N=C/c1ccccc1[N+](=O)[O-]	12.1	8.6	9.8	-1.7	8.0	nt
O=S(=O)(c1ccc(NC(=S)N2CCN(c3ccccc3F)CC2)cc1)N1CCOCC1	-5.4	58.8*	-0.6	-4.3	10.4	nt
CC(C)COCC(O)CCC(=O)NNC(=S)Nc1ccccc1 (stereo not given)	5.0	nt	nt	-4.2	94.0*	nt
COc1ccccc1N(CC(=O)NCCSCc1ccccc1)S(=O)(=O)c1ccccc1	-14.9*	22.3	-3.1	-5.8	4.9	2.8
CC1CCCN(Cc2c(O)ccc3c4c(c(=O)oc23)CCCC4)C1 (stereo not given)	0.0	1.6	?	31.1*	-2.2	0.3
N#Cc1ccc(-c2ccc([C@@H]3[C@@H](CO)N4CCCCN(C(=O)Nc5ccc(F)cc5)C[C@@H]34)cc2)cc1	-2.4	nt	-6.6	nt	-1.9	1.1
CCOC(=O)C1=C(C)NC(C)=C(C(=O)OCC)C1/C=C/c1ccccc1	-38.1	nt	-19.4	nt	4.9	3.9
COc1ccc(S(=O)(=O)N(C)C[C@H]2OCCCC[C@H](C)Oc3ccc(NC(=O)NC4CCCCC4)cc3C(=O)N([C@@H](C)CO)C[C@@H]2C)cc1	4.3	-13.8[16.7 µM]	-6.7	-10.1	-1.0	-2.6
N#C[C@@H]1[C@H](c2ccc(C#CC3CCCC3)cc2)[C@@H](CO)N1C(=O)Nc1ccc(F)cc1	-27.5	-26.9[16.7 µM]	-20.6	-19.2	-19.5	1.5
COc1ccc(CC(N)c2csc(NC(=O)Nc3ccccc3Oc3ccccc3)n2)cc1 (stereo not given)	-55.0	100.0*	nt	-5.5	-8.3	2.2
COc1ccc(C(=O)Nc2ccc3ccccc3c2)c(OC)c1	-27.5*	-288.2	12.6	-5.2	-5.6	8.4
CC(=O)Nc1nc(COc2ccccc2)cs1	nt	-90.6	3.7	nt	nt	-4.9
Cn1c(=O)c2cc(S(=O)(=O)NCCC(=O)NCc3ccccc3Cl)ccc2n(C)c1=O	nt	6.2	46.6*	3.2	nt	5.1
CC(=O)Nc1cccc(C(=O)OC(C)C(=O)NC(=O)NC2CCCCC2)c1 (stereo not given)	-3.0	12.3	-4.5	0.5	23.2*	-0.8
Cc1cc(O)c(C(C)C)cc1C1(c2cc(C(C)C)c(O)cc2C)OC(=O)c2ccccc21	1.0	67.6*	-2.8	1.9	-0.1	4.6
COc1ccccc1NC(=O)C(=O)NNC(=O)COc1ccc2ccccc2c1	-21.2	4.6	nt	3.9	-6.5	-1.6
Nc1ccc(N=Nc2ccccc2O)c(N)c1	-40.3*	-90.6	5.0	2.1	-2.8	3.9
C[C@@H]1CN([C@H](C)CO)C(=O)Cc2cc(NC(=O)CCN3CCOCC3)ccc2O[C@H]1CN(C)C(=O)Nc1ccc(C(F)(F)F)cc1	3.8	-14.1[16.7 µM]	9.1	-1.7	2.4	-1.9
C/C=C/c1ccc2c(c1)[C@H]1[C@H](CCN1C(=O)C1CC1)[C@@H](CO)N2	1.3	nt	3.8	-1.6	7.0	nt
